The values that follow come from ChEMBL document CHEMBL4732138, “Evaluation of the Structure-Activity Relationship of Microtubule-Targeting 1,2,4-Triazolo[1,5-a]pyrimidines Identifies New Candidates for Neurodegenerative Tauopathies” (J Med Chem, 2021).

Series [1] deals with T1, Tubulin (Homo sapiens) (UniProt P68371+Q9H4B7+P0DPH7+P68366+Q13509+Q71U36+P04350+Q3ZCM7+P07437+P68363+Q9BQE3+Q6PEY2+Q13885+Q9BVA1+Q9BUF5). Briefly: Stabilization of microtubules in human QBI293 cells assessed as fold change in acetylated tubulin levels at 10 uM after 4 hrs by ELISA relative to cevipabulin. It counts as cell-based. A general note: ELISA stands for enzyme-linked immunosorbent assay.

Series [2] is described as follows: n-octanol-water distribution coefficient, log D of the compound at pH 7.4 by shake flask method. It counts as physicochemical. The following applies: n-octanol/water, read-out: logD. The gist of the method:
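Distribution coefficient between n-octanol and water at pH 7.4, measured by shake-flask method.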

The target in series [3] is T1, Tubulin (Homo sapiens). The series can be described thus: Stabilization of microtubules in human QBI293 cells assessed as fold change in acetylated tubulin levels at 1 uM after 4 hrs by ELISA relative to cevipabulin. It counts as cell-based.
Series [4] is described as follows: Ratio of drug concentration in brain to plasma in CD-1 mouse at 2.5 mg/kg, ip administered as single cassette dosing and measured after 1 hr. Format: ADME, organism-based. The following applies: read-out: BPR. In a few lines:
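Groups of three female CD-1 mice, 2–3 months old, cassette-dosed i.p. with 2–3 compounds at the same time, each at 2.5 mg/kg in DMSO. Euthanised 1 h after dosing. Brain hemispheres homogenised in 10 mM ammonium acetate pH 5.7 (50% w/v). Plasma from blood collected in EDTA and centrifuged 4,500 × g, 10 min, 4 °C. Compound levels measured in both; brain/plasma ratio reported.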

In series [5] the target is T1, Tubulin (Homo sapiens). The series can be described thus: Stabilization of microtubules in human QBI293 cells assessed as fold change in alpha tubulin levels at 1 uM after 4 hrs by ELISA relative to DMSO. Format: cell-based. The gist of the method: (§1)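 QBI293 cells were grown in DMEM with 10% FBS, 2 mM L-glutamine and penicillin/streptomycin, then plated at 6 × 10^5 cells/well and left overnight. Medium was replaced with fresh medium holding vehicle (DMSO) or compound, and cells were incubated 4 h. Whole-cell extract supernatants were protein-normalized by BCA assay. AcTub and α-tubulin were quantified by ELISA against standard curves. Values are fold-change over DMSO, analysed by one-way ANOVA.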

The target in series [6] is T1, Tubulin (Homo sapiens). Briefly: Stabilization of microtubules in human QBI293 cells assessed as fold change in acetylated tubulin levels at 10 uM after 4 hrs by ELISA relative to DMSO. Format: cell-based. The gist of the method: as §1
Series [7] concerns the target T1, Tubulin (Homo sapiens). Briefly: Stabilization of microtubules in human QBI293 cells assessed as fold change in alpha tubulin levels at 10 uM after 4 hrs by ELISA relative to DMSO. It counts as cell-based. The gist of the method:
as §1

The target in series [8] is T1, Tubulin (Homo sapiens). The series can be described thus: Stabilization of microtubules in human QBI293 cells assessed as fold change in acetylated tubulin levels at 1 uM after 4 hrs by ELISA relative to DMSO. Format: cell-based. In a few lines:
as §1

Series [9] can be described thus: Half life in CD-1 mouse plasma at 5 mg/kg, ip administered as single cassette dosing and measured upto 16 hrs. It counts as ADME, organism-based. The gist of the method:
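CD-1 mice, female, 2–3 months old, three per group, given a single i.p. dose of 5 mg/kg dissolved in DMSO. Brain and plasma sampled over 16 h. Plasma is from blood collected in 0.5 M EDTA and spun 10 min at 4,500 × g, 4 °C. Brain hemispheres are sonicated in 10 mM ammonium acetate pH 5.7 (50% w/v). Compound levels are measured in plasma and brain homogenates.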

Series [10] has as its system Primary cortical neuron. Briefly: Stabilization of microtubules in CD-1 mouse primary cortical neurons assessed as prevention of microtubule collapse by causing increase in acetyl tubulin levels at 10 uM incubated for 8 hrs in presence of phosphatase inhibitor OA by ELISA. Format: tissue-based. In a few lines: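 Mouse cortical neurons are plated at 6 × 10^5 cells/well and grown 10 days. […] Acetyl-tubulin in homogenates is measured by ELISA.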

The subject of series [11] is Primary cortical neuron. Briefly: Stabilization of microtubules in Spargue-Dawley rat primary cortical neurons assessed as prevention of microtubule collapse by causing increase in acetyl tubulin levels at 1 uM incubated for 8 hrs in presence of phosphatase inhibitor OA by fluorescence microscopy analysis. It counts as tissue-based. In a few lines: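 Rat cortical neurons are grown 10 days on coverslips. They are treated 8 h with or without 15 nM okadaic acid, with or without test compound at 1 µM. Axonal acetyl-tubulin is then assessed by immunostaining.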

Series [12] addresses T1, Tubulin (Homo sapiens). The series can be described thus: Stabilization of microtubules in human QBI293 cells assessed as decrease in alpha-tubulin levels at 1 to 10 uM after 4 hrs by ELISA relative to control. Also on record: scale not given: the % may be the effect or the level left. The following applies: dose 1-10 µM. Format: cell-based. The gist of the method:
(§2)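 QBI293 cells are grown in DMEM with 10% FBS, 2 mM L-glutamine and penicillin/streptomycin, plated at 6 × 10^5 cells/well and incubated overnight. […] Acetyl- and total α-tubulin in whole-cell extract supernatants are measured by ELISA against standard curves, with protein by BCA. Values are fold-change over DMSO; AcTub is also given relative to 100 nM cevipabulin positive control. Significance is by one-way ANOVA.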

Series [13] has as its target T1, Tubulin (Homo sapiens). The series can be described thus: Stabilization of microtubules in human QBI293 cells assessed as increase in acetylated tubulin levels after 4 hrs by ELISA. Format: cell-based. In a few lines: as §2
The nature of series [14]: Ratio of drug concentration in brain to plasma in CD-1 mouse at 5 mg/kg, ip administered as single cassette dosing and measured after 1 hr. Format: ADME, organism-based. The following applies: read-out: BPR. In a few lines:
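Groups of three female CD-1 mice (2–3 months old) received one i.p. dose of 5 mg/kg in DMSO and were euthanized 1 h later. Brain hemispheres were sonicated in 10 mM ammonium acetate, pH 5.7 (50% w/v). Plasma came from blood collected in 0.5 M EDTA, spun 10 min at 4,500 × g, 4 °C. B/P is the ratio of brain to plasma compound concentration.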

Series [15] addresses T1, Tubulin (Homo sapiens). The series can be described thus: Stabilization of microtubules in human QBI293 cells assessed as decrease in alpha-tubulin levels at 10 uM after 4 hrs by ELISA relative to control. It counts as cell-based. Also on record: scale not given: the % may be the effect or the level left. In a few lines:
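QBI293 cells grown in DMEM with 10% FBS, 2 mM L-glutamine and penicillin/streptomycin, plated at 6 × 10^5 cells/well and left overnight. […] Whole-cell extract supernatants protein-normalised by BCA. Total α-tubulin measured by ELISA against standard curves, reported as fold-change over DMSO-treated cells; one-way ANOVA.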

Activity calls are given as the source filed them. No cut-off for these calls is given here.

What is called logD is lipophilicity at a set pH, counting ionised and neutral species. For the compound `CC(C)[C@@H](C)Nc1c(-c2c(F)cc(C#N)cc2F)c(Cl)nc2ncnn12`, the fold change (FC) in [1] was 0.69; in series [3], 0.62; in series [5], 0.93; in series [6], 4.28; in series [7], 0.94; in series [8], 3.8. Moreover, the logD in series [2] came out at 2.47. Also, in series [4], the Kp at 1 h turned out to be 0.7.

As usually defined, the half-life is the time in which the quantity being followed falls by half. On to `C[C@@H](Nc1c(-c2c(F)cc(C#N)cc2F)c(Cl)nc2ncnn12)C(C)(C)C`, for which the logD in series [2] came out at 2.35. This compound gave a half-life in series [9] of 1.8 h. Also, the result in series [10] and in [11] was Active. Further, the Kp at 1 h in series [4] turned out to be 0.7.

With `N#Cc1cc(F)c(-c2c(Cl)nc3ncnn3c2N2CCCCCC2)c(F)c1`, the fold change (FC) in [1] was determined as 1.82; in series [3], 1.04; in series [5] it was 0.98; in series [6] it was 11.2; in series [7], 0.99; in series [8], 6.4. The logD in series [2] amounted to 2.12. Besides, the Kp at 1 h in series [4] was 0.7.

As to `C[C@H](Nc1c(-c2c(F)cc(OCCCO)cc2F)c(Cl)nc2ncnn12)C(F)(F)F`, the Activity in series [12] is over 15%.

Regarding `CC(C)[C@@H](C)Nc1c(-c2c(F)cc(F)cc2F)c(Cl)nc2ncnn12`, the logD in series [2] amounted to 3.51. In addition, the half-life in series [9] was 1.1 h. For the same compound, in series [11], the outcome was Active. For the same compound, in [13], the Activity result is “Dose-dependent effect”. In addition, the Kp at 1 h in [14] was found to be 2.7.

In the case of `C[C@H](Nc1c(-c2c(F)cc(O)cc2F)c(Cl)nc2ncnn12)C(F)(F)F`, the fold change (FC) in series [1] stood at 0.77; in series [3], 0.23; in series [5], 0.84; in series [6] it was 4.11; in series [7], 0.57; in series [8], 1.22. Besides, the Activity in [12] is over 15%.

For `Fc1cc(F)c(-c2c(Cl)nc3ncnn3c2N2CCCCCC2)c(F)c1`, the fold change (FC) in series [1] is 0.74; in series [3], 0.45; in series [5], 0.99; in [6], 6.87; in series [7], 0.99; in series [8], 4.16. Also, the logD in series [2] is 3.38. Besides, the Activity entry in series [13] is “Dose-dependent effect”. Further, the Kp at 1 h in [14] came to 1.4.

Take `CC(Cc1c(-c2c(F)cc(F)cc2F)c(Cl)nc2ncnn12)C(F)(F)F` (centres undefined): the fold change (FC) in [1] came to 0.53; in [3] it was 0.53; in series [5], 1.03; in [6], 2.29; in series [7] it was 0.78; in series [8], 2.3. The Activity in series [15] is 22%.

Take `C[C@H](Nc1c(-c2c(F)cc(Cl)cc2F)c(Cl)nc2ncnn12)C(F)(F)F`: the fold change (FC) in [1] was 0.7; in [3] it was 0.31; in [5], 0.93; in series [6] it was 4.28; in series [7], 0.81; in [8], 1.88. In addition, in series [12], the Activity was over 15%.

For `CSc1cc(F)c(-c2c(Cl)nc3ncnn3c2N[C@@H](C)C(F)(F)F)c(F)c1`, the fold change (FC) came to 0.35 in [1]; 0.27 in [3]; 0.88 in series [5]; 2.23 in [6]; 0.56 in [7]; 1.75 in series [8]. In addition, in series [12], the Activity was over 15%.

`Cc1cc(F)c(-c2c(Cl)nc3ncnn3c2N[C@@H](C)C(F)(F)F)c(F)c1`: the fold change (FC) turned out to be 0.48 in series [1]; 0.28 in series [3]; 0.99 in series [5]; 2.73 in series [6]; 0.78 in series [7]; 1.62 in [8]. In addition, the Activity in [12] is over 15%.

Consider `CO[C@H]1C[C@H]2CC[C@@H](C1)N2c1c(-c2c(F)cc(F)cc2F)c(Cl)nc2ncnn12`, for which the fold change (FC) in [1] turned out to be 1.11; in [3] it was 0.54; in series [5] it was 1.12; in [6] it was 7.43; in series [7], 1.38; in series [8], 3.65. Also, in [2], the log distribution coefficient (logD) amounted to 3.38. Besides, in series [13], the Activity result is “Dose-dependent effect”.

`CC(C)[C@H](Nc1c(-c2c(F)cc(F)cc2F)c(Cl)nc2ncnn12)C(F)(F)F`: the Activity in series [15] is 39%.

As to `COc1cc(F)c(-c2c(Cl)nc3ncnn3c2N[C@@H](C)C(F)(F)F)c(F)c1`, the fold change (FC) in [1] was determined as 0.42; in series [3] it was 0.64; in [5], 0.72; in series [6], 2.07; in series [7], 0.51; in series [8] it was 3.16. The Activity in [12] was over 15%.

On to `CO[C@H]1C[C@H]2CC[C@@H](C1)N2c1c(-c2c(F)cc(C#N)cc2F)c(Cl)nc2ncnn12`, for which the fold change (FC) in series [1] worked out at 1.06; in [3] it was 0.64; in series [5] it was 0.99; in series [6], 4.32; in [7] it was 1; in series [8], 2.61. For the same compound, the logD in series [2] was determined as 2.74.
